# Laboratory results: ChEMBL document CHEMBL3120048 (J Med Chem, 2014)
# pEC50, pIC50: −log10 of the molar value. Active and inactive are the calls of the source. The rule behind the calls is not given here.
# How the values were obtained:
# Hepatitis C virus = test: Antiviral activity against Hepatitis C virus Con1 genotype 1b expressing NS2-NS5B infected in human HuH7 cells after 72 hrs by luciferase reporter gene assay; format: functional, organism-based, Hepacivirus hominis; settings: isolate Con1, Huh-7, 72 h
# In short: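 Cells carrying a bicistronic luciferase reporter subgenomic replicon (Con1 GT-1b, NS2-NS5B coding region) were incubated with compound for 72 h. Relative luciferase levels were then read with Bright-Glo substrate, and EC50 values were derived from these readings.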
# [1] = Inhibition of HCV genotype 1b NS5Bdelta21 RNA dependent RNA polymerase expressed in Escherichia coli JM109 (DE3); design: species or system Hepatitis C virus subtype 1b
# [2] = biological target: DNA polymerase beta (Homo sapiens) (UniProt P06746); test: Inhibition of DNA polymerase-beta (unknown origin)
# Homo sapiens [3] = species on record: Homo sapiens; test: Inhibition of DdRp-2 (unknown origin)
# Homo sapiens [4] = species on record: Homo sapiens; test: Inhibition of DNA polymerase-alpha (unknown origin)
# Homo sapiens [5] = species on record: Homo sapiens; test: Inhibition of DNA polymerase-gamma (unknown origin)
# Enterovirus C = test: Inhibition of poliovirus RdRp
smiles,measurement,setting,value
Cn1c(C2(NC(=O)c3ccc4c5c(n(C)c4c3)CCCC53CCCCC3)CCC2)nc2cc3cc(C(=O)O)sc3cc21,pEC50,Hepatitis C virus,7.42
same,pIC50,[1],6.46
Cn1c2c(c3ccc(C(=O)O)cc31)C1(CCCCC1)CCC2,pEC50,Hepatitis C virus,< 4.96
same,pIC50,[1],4.80
Cn1c(C2(NC(=O)c3ccc4c(C5CCCC5)c(-c5ncc(Br)cn5)n(C)c4c3)CCC2)nc2ccc(/C=C/C(=O)O)cc21 [DELEOBUVIR],inhibition,[2],inactive
same,inhibition,Homo sapiens [3],inactive
same,pIC50,[1],7.30
same,inhibition,Homo sapiens [4],inactive
same,inhibition,Homo sapiens [5],inactive
same,inhibition,Enterovirus C,inactive
Cc1c(C(=O)N[C@H](C)C(=O)Nc2ccc(/C=C/C(=O)O)cc2)ccc2c1nc(-c1ccoc1)n2C1CCCCC1,pIC50,[1],6.05
"Cn1c(C(=O)O)cc2cc(NC(=O)C3(NC(=O)c4ccc5c(c4)nc(-c4ccoc4)n5C4CCCCC4)CCCNC3)ccc21 (single isomer, unassigned; enantiomer 2)",pIC50,[1],7.08
O=C(O)/C=C/c1ccc(NC(=O)C2(NC(=O)c3ccc4c(c3)nc(-c3ccoc3)n4C3CCCCC3)CCNCC2)cc1,pEC50,Hepatitis C virus,5.30
same,pIC50,[1],7.37
Cn1c(C2(NC(=O)c3ccc4c5c(n(C)c4c3)CCCC53CCCCC3)CCC2)nc2ccc(/C=C/C(=O)O)cc21,pEC50,Hepatitis C virus,7.31
same,pIC50,[1],6.74
COc1ccc2c(c1)OCCn1c-2c(C2CCCCC2)c2ccc(C(=O)NC3(C(=O)Nc4ccc(/C=C/C(=O)O)cc4)CCC3)cc21,pEC50,Hepatitis C virus,8.40
same,pIC50,[1],6.25
C[C@@H](NC(=O)c1ccc2c(n1)nc(-c1ccoc1)n2C1CCCCC1)C(=O)Nc1ccc(/C=C/C(=O)O)cc1,pIC50,[1],6.48
CCOc1cc(NC(=O)C2(NC(=O)c3ccc4c5c(n(C)c4c3)CCCC53CCCCC3)CCC2)ccc1/C=C/C(=O)O,pEC50,Hepatitis C virus,7.03
same,pIC50,[1],6.34
Cc1cc2c(cc1C(=O)N[C@H](C)C(=O)Nc1ccc(/C=C/C(=O)O)cc1)nc(-c1ccoc1)n2C1CCCCC1,pIC50,[1],5.40
O=C(O)COc1ccc2[nH]cc(C[C@H](NC(=O)c3ccc4c(c3)nc(-c3ccoc3)n4C3CCCCC3)C(=O)O)c2c1,pEC50,Hepatitis C virus,4.19
C[C@@H](NC(=O)c1ccc2c(c1)nc(-c1ccoc1)n2C1CCCCC1)C(=O)Nc1ccc(/C=C/C(=O)O)cc1,pIC50,[1],7.06
Cn1c(C(=O)O)cc2cc(NC(=O)C3(NC(=O)c4ccc5c(c4)nc(-c4ccoc4)n5C4CCCCC4)CCNCC3)ccc21,pIC50,[1],7.26
"Cn1c(C(=O)O)cc2cc(NC(=O)C3(NC(=O)c4ccc5c(c4)nc(-c4ccoc4)n5C4CCCCC4)CCCNC3)ccc21 (single isomer, unassigned; enantiomer 1)",pIC50,[1],5.89
